Test results taken from ChEMBL document CHEMBL4619796, “Discovery of 3-Quinazolin-4(3H)-on-3-yl-2,N-dimethylpropanamides as Orally Active and Selective PI3Kα Inhibitors” (ACS Med Chem Lett, 2020).

How the values were obtained:
[1] = Metabolic stability in Beagle dog liver microsomes assessed as parent compound remaining at 10 uM preincubated for 10 mins in water bath followed by NADPH addition and measured after 60 mins by LC-MS/MS analysis; assay type: ADME, Canis lupus familiaris, Microsome; details: read-out: Stability
[2] = target: Phosphatidylinositol 4,5-bisphosphate 3-kinase catalytic subunit alpha isoform (Homo sapiens, UniProt P42336); assay: Inhibition of PI3Kalpha in human BT474 cells expressing P3KCA mutant assessed as reduction in AKT phosphorylation at residue S473 incubated for 2 hrs followed by insulin addition by ELISA; assay type: cell-based; details: bt-474
Phosphatidylinositol 4,5-bisphosphate 3-kinase catalytic subunit alpha isoform, sequence (P42336 whole entry, looked up, canonical isoform): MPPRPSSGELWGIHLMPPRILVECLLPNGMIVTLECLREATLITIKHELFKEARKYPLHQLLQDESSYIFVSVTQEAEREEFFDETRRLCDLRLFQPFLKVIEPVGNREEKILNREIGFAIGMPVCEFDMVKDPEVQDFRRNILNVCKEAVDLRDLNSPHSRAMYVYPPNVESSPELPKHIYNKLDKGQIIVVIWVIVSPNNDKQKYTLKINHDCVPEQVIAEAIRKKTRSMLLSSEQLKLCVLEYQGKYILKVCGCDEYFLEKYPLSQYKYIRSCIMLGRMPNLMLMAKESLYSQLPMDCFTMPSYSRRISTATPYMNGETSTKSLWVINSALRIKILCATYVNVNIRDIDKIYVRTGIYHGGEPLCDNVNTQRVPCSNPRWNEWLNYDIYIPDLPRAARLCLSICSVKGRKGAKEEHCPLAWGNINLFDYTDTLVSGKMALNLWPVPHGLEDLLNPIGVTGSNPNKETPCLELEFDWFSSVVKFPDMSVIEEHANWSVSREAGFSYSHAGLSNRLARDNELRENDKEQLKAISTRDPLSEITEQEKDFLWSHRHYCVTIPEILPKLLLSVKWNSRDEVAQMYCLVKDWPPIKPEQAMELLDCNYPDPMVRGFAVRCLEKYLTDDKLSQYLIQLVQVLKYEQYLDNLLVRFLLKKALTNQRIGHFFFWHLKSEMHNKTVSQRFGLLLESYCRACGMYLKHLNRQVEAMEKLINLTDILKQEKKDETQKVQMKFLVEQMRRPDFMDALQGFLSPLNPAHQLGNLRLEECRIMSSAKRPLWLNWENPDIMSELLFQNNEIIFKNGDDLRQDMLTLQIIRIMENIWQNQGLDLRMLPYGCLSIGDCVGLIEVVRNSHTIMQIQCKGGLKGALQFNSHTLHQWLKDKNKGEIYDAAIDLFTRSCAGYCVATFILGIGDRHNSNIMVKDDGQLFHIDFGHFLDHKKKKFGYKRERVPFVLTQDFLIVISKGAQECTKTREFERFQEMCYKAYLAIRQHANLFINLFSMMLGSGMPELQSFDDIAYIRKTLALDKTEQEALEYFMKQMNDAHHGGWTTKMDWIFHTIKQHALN
Procedure, shortened: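 Akt phosphorylation was measured in the PIK3CA mutant human breast ductal carcinoma BT-474 cell line, used as a PI3Kα-sensitive cellular readout. IC50 determined.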

[3] = Clearance in Beagle dog cryopreserved hepatocytes incubated for 10 mins under shaking condition by LC-MS/MS analysis; assay type: ADME, cell-based, Canis lupus familiaris, Hepatocyte; details: read-out: CLH
[4] = Volume of distribution in BALB/c mouse at 1 mg/kg, iv by HPLC analysis; details: in vivo
[5] = system: BT-474; assay: Antitumor activity against PI3KCA mutant human BT474 cells xenografted in BALB/c nude mouse assessed as tumor growth inhibition at 40 mg/kg, po administered once daily and measured after 30 days by caliper method relative to control; assay type: functional; details: BT-474, po, 720 h, read-out: TGI
[6] = Clearance in CD-1 mouse cryopreserved hepatocytes incubated for 10 mins under shaking condition by LC-MS/MS analysis; assay type: ADME, cell-based, Hepatocyte; details: read-out: CLH
[7] = Cmax in BALB/c mouse at 10 mg/kg, po by HPLC analysis; assay type: ADME, organism-based; set-up: dose 10 mg/kg, route oral; details: in vivo
[8] = Oral bioavailability in Sprague-Dawley rat at 3 mg/kg by HPLC analysis; assay type: ADME, organism-based; details: in vivo
[9] = target: Phosphatidylinositol 4,5-bisphosphate 3-kinase catalytic subunit gamma isoform (Mus musculus, UniProt Q9JHG7); assay: Inhibition of PI3Kgamma in mouse RAW264.7 cells assessed as reduction in AKT phosphorylation at residue S473 treated with mouse C5a component and measured after 3 mins
Phosphatidylinositol 4,5-bisphosphate 3-kinase catalytic subunit gamma isoform, sequence (Q9JHG7 whole entry, canonical isoform): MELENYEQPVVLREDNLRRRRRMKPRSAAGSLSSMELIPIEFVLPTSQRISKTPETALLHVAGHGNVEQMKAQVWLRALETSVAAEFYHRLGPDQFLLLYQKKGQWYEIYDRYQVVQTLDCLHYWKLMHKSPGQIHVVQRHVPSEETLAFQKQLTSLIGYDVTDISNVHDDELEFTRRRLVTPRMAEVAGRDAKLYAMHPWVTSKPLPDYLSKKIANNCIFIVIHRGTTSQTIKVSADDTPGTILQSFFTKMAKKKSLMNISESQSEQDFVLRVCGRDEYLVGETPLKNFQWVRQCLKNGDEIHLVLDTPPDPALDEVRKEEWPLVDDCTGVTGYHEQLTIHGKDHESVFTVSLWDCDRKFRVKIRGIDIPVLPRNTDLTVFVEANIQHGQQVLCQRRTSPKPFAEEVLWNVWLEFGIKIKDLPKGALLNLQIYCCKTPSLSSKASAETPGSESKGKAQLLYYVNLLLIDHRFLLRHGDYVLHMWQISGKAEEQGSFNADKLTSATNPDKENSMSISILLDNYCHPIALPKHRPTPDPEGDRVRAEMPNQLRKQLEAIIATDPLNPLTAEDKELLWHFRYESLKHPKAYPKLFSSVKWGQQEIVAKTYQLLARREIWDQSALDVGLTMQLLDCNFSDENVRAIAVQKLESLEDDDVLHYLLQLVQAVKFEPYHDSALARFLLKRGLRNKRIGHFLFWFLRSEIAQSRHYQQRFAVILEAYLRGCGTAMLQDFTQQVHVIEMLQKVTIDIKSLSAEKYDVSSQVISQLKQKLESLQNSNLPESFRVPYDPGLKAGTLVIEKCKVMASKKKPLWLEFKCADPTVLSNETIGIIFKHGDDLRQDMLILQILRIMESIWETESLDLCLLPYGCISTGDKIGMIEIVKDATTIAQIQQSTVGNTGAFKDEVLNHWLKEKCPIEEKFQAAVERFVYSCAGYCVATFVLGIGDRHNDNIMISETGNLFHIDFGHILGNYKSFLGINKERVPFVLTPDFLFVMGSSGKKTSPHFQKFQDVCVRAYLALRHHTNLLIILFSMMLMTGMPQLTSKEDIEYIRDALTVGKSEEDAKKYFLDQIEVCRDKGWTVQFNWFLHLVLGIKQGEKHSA

[10] = Half life in BALB/c mouse at 1 mg/kg, iv by HPLC analysis; details: in vivo
[11] = Clearance in BALB/c mouse at 1 mg/kg, […] by HPLC analysis; assay type: ADME, organism-based; details: in vivo

Q: Which remaining at 1 h, 10 µM [1] does the source give for `CNC(=O)[C@H](C)Cn1cnc2ccc(-c3cnc(OC)c(NS(=O)(=O)c4ccc(F)cc4Cl)c3)cc2c1=O` here?
A: 53.9%

Q: And the IC50 [2]?
A: 12.1 nM

Q: What about the CLint scaled [3] of the same molecule?
A: < 44 mL/min/kg

Q: What about the Vd [4] of the same molecule?
A: 0.179 L/kg

Q: What about the inhibition in vivo at 40 mg/kg [5] of the same molecule?
A: 90.7%

Q: And the CLint scaled [6]?
A: 642 mL/min/kg

Q: What about the Cmax [7] of the same molecule?
A: 37 µM

Q: And the bioavailability [8]?
A: 46.9%

Q: And the IC50 [9]?
A: > 10000 nM

Q: And the half-life [10]?
A: 58 min

Q: And the CL/F [11]?
A: 4.2 mL/min/kg
